Calls of active or inactive are those of the source. The calls are words filed in the database; no cut-off is given here.
Key:
[1] = target: cGMP-specific 3',5'-cyclic phosphodiesterase (Homo sapiens, UniProt O76074); assay: Inhibition of PDE5
[2] = Selectivity ratio of IC50 for PDE6 to IC50 for PDE5
Procedure, shortened: (§1)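 The selectivity value is the IC50 at PDE11 or PDE6 divided by the IC50 at PDE5.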

[3] = Selectivity ratio of IC50 for PDE11 to IC50 for PDE5; procedure, shortened: as §1
[4] = Metabolic stability in human liver microsomes assessed as compound remaining after 30 mins; type: ADME, Microsome; details: read-out: Stability
[5] = Half life in human liver microsomes; type: ADME, Microsome
[6] = Half life in Beagle dog at 0.2 mg/kg, iv; type: ADME, organism-based, Canis lupus familiaris; design: dose 0.2 mg/kg, route intravenous; details: in vivo
Procedure, shortened: (§2)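 Beagle dogs of about 10 kg were dosed at 0.2–0.5 mpk. From the plasma profile, terminal half-life was reported in h, clearance in mL/min/kg and steady-state volume of distribution in L/kg.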

[7] = Clearance in Beagle dog at 0.2 mg/kg, iv; type: ADME, organism-based, Canis lupus familiaris; design: dose 0.2 mg/kg, route intravenous; details: in vivo; procedure, shortened: as §2
[8] = Volume of distribution at steady state in Beagle dog at 0.2 mg/kg, iv; type: ADME, organism-based, Canis lupus familiaris; design: dose 0.2 mg/kg, route intravenous; details: in vivo, read-out: Vdss; procedure, shortened: as §2
Rattus norvegicus [9] = assay: Antihypertensive activity in spontaneously hypertensive rat assessed as decrease of mean arterial blood pressure at 1.5 mg/kg, iv after 2 hrs; type: functional, Artery
Procedure, shortened: (§3)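 Spontaneously hypertensive rats received a single IV dose of 1.5 mg/kg. Mean arterial blood pressure was monitored after dosing, and the decrease in MAP was read at 2 h and 6 h post dose. Compound blood levels were also monitored, including the free fraction at 6 h.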

Rattus norvegicus [10] = assay: Antihypertensive activity in spontaneously hypertensive rat assessed as decrease of mean arterial blood pressure at 1.5 mg/kg, iv after 6 hrs; type: functional, Artery; procedure, shortened: as §3
Rattus norvegicus [11] = assay: Antihypertensive activity in spontaneously hypertensive rat assessed as decrease of mean arterial blood pressure at 5 mg/kg, po; type: functional, Artery
Procedure, shortened: (§4)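 Spontaneously hypertensive rats were dosed orally, or IV in some cases, with compound levels and blood pressure monitored. The read-out was the decrease in mean arterial pressure (MAP), scored as + for a 10–15 mmHg drop and ++ for a drop of >15 mmHg. Oral dosing at 5 mg/kg was followed for up to 20 h post dose.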

Rattus norvegicus [12] = assay: Antihypertensive activity in spontaneously hypertensive rat assessed as decrease of mean arterial blood pressure at 5 mg/kg, po up to 20 hrs; type: functional, organism-based; design: dose 5 mg/kg; details: Artery; procedure, shortened: as §4
Rattus norvegicus [13] = species: Rattus norvegicus; assay: Antihypertensive activity in spontaneously hypertensive rat assessed as decrease of mean arterial blood pressure; type: functional, Artery; procedure, shortened: as §4
hERG (KCNH2) = hERG (KCNH2) (Homo sapiens, UniProt Q12809); assay: Displacement of [3H]dofetilide from human ERG expressed in HEK293 cells at 10 uM; type: cell-based; details: HEK293 cells that express human ERG, probe [3H]dofetilide
[14] = Inhibition of PDE6
[15] = target: Voltage-gated inwardly rectifying potassium channel KCNH2 (Homo sapiens, UniProt Q12809); assay: Inhibition of human ERG expressed by patch clam electrophysiology assay
Chain of Voltage-gated inwardly rectifying potassium channel KCNH2 (Q12809 whole entry): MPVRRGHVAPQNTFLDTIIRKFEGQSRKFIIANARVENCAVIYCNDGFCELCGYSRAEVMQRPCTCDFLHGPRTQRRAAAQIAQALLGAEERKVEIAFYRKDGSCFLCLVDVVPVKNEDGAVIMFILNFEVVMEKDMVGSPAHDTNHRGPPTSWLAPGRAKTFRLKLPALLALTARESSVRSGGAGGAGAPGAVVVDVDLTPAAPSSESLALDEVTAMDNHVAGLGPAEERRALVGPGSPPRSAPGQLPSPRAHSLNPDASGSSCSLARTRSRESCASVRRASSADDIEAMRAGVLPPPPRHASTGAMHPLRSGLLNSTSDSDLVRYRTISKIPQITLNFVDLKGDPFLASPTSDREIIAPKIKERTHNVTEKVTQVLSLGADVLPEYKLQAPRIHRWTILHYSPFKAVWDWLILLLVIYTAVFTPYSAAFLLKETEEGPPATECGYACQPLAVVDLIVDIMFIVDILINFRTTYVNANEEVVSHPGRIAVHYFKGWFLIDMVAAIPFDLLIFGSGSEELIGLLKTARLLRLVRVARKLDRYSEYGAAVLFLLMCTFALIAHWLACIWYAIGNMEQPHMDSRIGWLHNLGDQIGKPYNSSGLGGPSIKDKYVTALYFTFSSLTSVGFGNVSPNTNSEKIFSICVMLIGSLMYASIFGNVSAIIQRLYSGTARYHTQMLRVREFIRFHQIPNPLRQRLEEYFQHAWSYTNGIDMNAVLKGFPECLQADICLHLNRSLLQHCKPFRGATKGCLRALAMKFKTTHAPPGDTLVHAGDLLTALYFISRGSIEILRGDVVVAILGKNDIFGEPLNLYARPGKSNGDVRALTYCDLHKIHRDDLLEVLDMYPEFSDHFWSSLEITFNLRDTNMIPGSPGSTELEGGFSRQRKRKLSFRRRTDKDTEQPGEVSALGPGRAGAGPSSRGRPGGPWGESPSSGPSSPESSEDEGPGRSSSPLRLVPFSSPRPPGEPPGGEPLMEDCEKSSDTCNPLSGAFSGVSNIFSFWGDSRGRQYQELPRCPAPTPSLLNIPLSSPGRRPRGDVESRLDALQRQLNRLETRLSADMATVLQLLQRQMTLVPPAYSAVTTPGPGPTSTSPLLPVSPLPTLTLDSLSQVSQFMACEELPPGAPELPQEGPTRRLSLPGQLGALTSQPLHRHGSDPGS

Chain of hERG (KCNH2) (Q12809 whole entry): as above

SMILES | IC50 [1] [nM] | Ratio IC50 [2] | Ratio IC50 [3] | also measured
CCc1nn(CCOCC(F)(F)F)c2c(Nc3ccncn3)nc(NCCN)nc12 | 9.52 | > 210 | > 210 | –
CCc1nn(CCOCC(F)(F)F)c2c(Nc3ccc(F)cc3)nc(N3CCNCC3)nc12 | 0.09 | – | – | –
CCc1nn(CCOCC(F)(F)F)c2c(Nc3ccncn3)nc(N(C)C3CCN(C)CC3)nc12 | 0.35 | 285 | 5650 | remaining at 0.5 h [4]: 31%
CCc1nn(CCOCC(F)(F)F)c2c(Nc3ccncn3)nc(N3CCN[C@H](C)C3)nc12 | 0.07 | – | – | half-life [5]: 0.7 h; half-life [6]: 5.1 h; clearance [7]: 18.5 mL/min/kg; Vd [8]: 7.8 L/kg; Activity (Rattus norvegicus [9]): 27 mmHg; Activity (Rattus norvegicus [10]): 23 mmHg; Activity (Rattus norvegicus [11]): 27 mmHg; Activity (Rattus norvegicus [12]): Active; Activity (Rattus norvegicus [13]): >15 mmHg
CCc1nn(CCOCC(F)(F)F)c2c(Nc3ccncn3)nc(N3CCNCC3)nc12 | 0.15 | – | – | Activity (Rattus norvegicus [13]): 10 mmHg
CCc1nn(CCOCC(F)(F)F)c2c(Nc3ccncn3)nc(N3CCCN(C)CC3)nc12 | 6.48 | 309 | 287 | –
Cc1nn(CCOCC(F)(F)F)c2c(Nc3ccncn3)nc(N3CCN[C@H](C)C3)nc12 | 0.14 | – | – | inhibition at 10 µM (hERG (KCNH2)): 24.7%; Activity (Rattus norvegicus [13]): >15 mmHg
CCc1nn(CCOCC(F)(F)F)c2c(Nc3ccncn3)nc(N3CCNC(=O)C3)nc12 | 2.96 | – | – | –
CCc1nn(CCOC(C)C)c2c(Nc3ccccn3)nc(N3CCNCC3)nc12 | 0.86 | 50 | 52 | –
Cc1nn(CCOCC(F)(F)F)c2c(Nc3ccncn3)nc(N3CCCNCC3)nc12 | 9.79 | 35 | 204 | –
CCCc1nn(C)c2c(=O)[nH]c(-c3cc(S(=O)(=O)N4CCN(C)CC4)ccc3OCC)nc12 | – | – | – | IC50 [14]: 30 nM
CCc1nn(CCOCC(F)(F)F)c2c(Nc3ccccn3)nc(N3CCNCC3)nc12 | 0.65 | 150 | 450 | remaining at 0.5 h [4]: 91%
CCOCCn1nc(CC)c2nc(N3CCNCC3)nc(Nc3cccc(C)n3)c21 | – | – | – | IC50 [14]: 946 nM
Cc1cccc(Nc2nc(N3CCNCC3)nc3c(C)nn(CCOCC(F)(F)F)c23)n1 | 0.78 | – | – | inhibition at 10 µM (hERG (KCNH2)): 40%; IC50 [15]: 560 nM
CCc1nn(CCOCC(F)(F)F)c2c(Nc3cccc(C)n3)nc(N3CCNCC3)nc12 | 1.01 | – | – | –
CCc1nn(CCOCC(F)(F)F)c2c(Nc3ccncn3)nc(N3CCOCC3)nc12 | 3.92 | 107 | 5100 | –

The next lines start with results.

IC50 [1] [nM] | Ratio IC50 [2] | Ratio IC50 [3] | SMILES | also measured
3.28 | 220 | 170 | CCc1nn(CCOCC(F)(F)F)c2c(Nc3cc(C)ccn3)nc(N3CCNCC3)nc12 | remaining at 0.5 h [4]: 80%
1.84 | 510 | 280 | Cc1ccnc(Nc2nc(N3CCNCC3)nc3c(C)nn(CCOCC(F)(F)F)c23)c1 | remaining at 0.5 h [4]: 75%
3.15 | 69 | 635 | CCc1nn(CCOCC(F)(F)F)c2c(Nc3ccncn3)nc(N3CCCNCC3)nc12 | –
0.3 | – | – | CCCOCCn1nc(CC)c2nc(N3CCNCC3)nc(Nc3ccccn3)c21 | –
0.94 | – | – | Cc1nn(CCOCC(F)(F)F)c2c(Nc3ccncn3)nc(N3CCN[C@@H](C)C3)nc12 | –
